Usually inhibition stands for the share of the control response that was lost under treatment.

The whole screen tested about 2,900 compounds, of which about 1,900 (66%) were called active. So high a share suggests a set chosen from earlier hits. Only a sample is shown. Values without a mark were called inactive.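 How the source made its calls: active means mean inhibition across replicates above the hit cutoff set in the primary screen (cut at about 8.5% in these data); inactive means the rest.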

Disintegrin and metalloproteinase domain-containing protein 17 (Homo sapiens), sequence (P78536 215-824 limits assumed): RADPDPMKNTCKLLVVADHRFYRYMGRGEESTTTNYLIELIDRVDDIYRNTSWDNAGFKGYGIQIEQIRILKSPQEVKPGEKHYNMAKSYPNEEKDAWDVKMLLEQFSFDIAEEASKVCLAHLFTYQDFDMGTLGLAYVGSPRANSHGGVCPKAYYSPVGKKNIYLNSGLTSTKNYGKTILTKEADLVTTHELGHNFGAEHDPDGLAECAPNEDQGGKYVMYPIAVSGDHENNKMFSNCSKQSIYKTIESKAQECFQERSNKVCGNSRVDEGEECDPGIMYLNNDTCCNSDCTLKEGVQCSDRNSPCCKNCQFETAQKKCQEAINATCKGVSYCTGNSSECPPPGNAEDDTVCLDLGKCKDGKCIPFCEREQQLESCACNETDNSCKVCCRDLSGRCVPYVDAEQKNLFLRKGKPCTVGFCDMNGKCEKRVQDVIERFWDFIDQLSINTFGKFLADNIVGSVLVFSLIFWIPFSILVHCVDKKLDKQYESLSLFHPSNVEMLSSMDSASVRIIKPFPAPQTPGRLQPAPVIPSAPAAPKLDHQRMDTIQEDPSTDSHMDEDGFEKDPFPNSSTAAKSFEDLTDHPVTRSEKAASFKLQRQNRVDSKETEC

The experiment has as its target Disintegrin and metalloproteinase domain-containing protein 17 (Homo sapiens) (UniProt P78536). Kind of experiment: ADAM17 inhibitors, hit retest, confirmation, biochemical, QFRET peptide cleavage (AID 743257).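 Further: 0% = DMSO wells and 100% = marimastat wells.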 To be noted: recombinant ADAM17, EDANS/DABCYL QFRET peptide cleavage; at 6.95 µM; hits give high values. The essentials:
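Assay system: ADAM17 protease; Medium: 50 mM HEPES pH 7.5, 0.01% Brij; Reagent: EDANS/DABCYL DM2 peptide substrate; Doses: 6.95 µM compound, single dose; Schedule: 30 min preincubation, 3 h reaction; Technique: FRET fluorescence, excitation 359 nm, emission 460 nm; Read-out: percent inhibition; Controls: DMSO wells and 1 µM marimastat wells as references.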
As for `CC(C)(C)OC(=O)N1CCC(NC(=O)c2[nH]cnc2C(=O)N[C@@H](Cc2ccccc2)C(=O)OCc2ccccc2)CC1`, the inhibition is 22.4% (active). Consider `CCOc1ccc(Nc2nc(Cc3nnc(SCC(=O)c4ccc(C)cc4)o3)cs2)cc1`, for which the inhibition was 8.23%. `C=CC[C@H](CC(=O)N(CCO)Cc1ccccc1)C(=O)N[C@@H](COC(=O)[C@@H](CC=C)Cc1ccc(F)cc1)Cc1ccccc1`: the inhibition was 14.8% (active). For the compound `Cc1ccc(S(=O)(=O)N2CCN(C(=O)COC(=O)c3c(C)cc(C)cc3C)CC2)c(C)c1`, the inhibition is 9.17% (active). Under `Cc1ccc(Cn2nnc3c(=O)[nH]c(C4CCN(S(=O)(=O)/C=C/c5ccccc5)CC4)nc32)cc1` stands 20.1% (active); under `COc1ccc(Cn2cc(CN3CCS(=O)(=O)N(Cc4ccc(-c5cccc(Cl)c5)cc4)C(C)C3=O)nn2)cc1` (stereo not given), 11.2% (active); under `Cc1ccc(NC(=S)NNC(=O)CSc2nnc(SCc3ccccc3Cl)s2)cc1`, 13.7% (active).

As for `COc1ccc(S(=O)(=O)N2CCCCC2)cc1Br`, the inhibition was 10.9% (active). For the compound `C=CCC[C@@H](Cc1ccc(F)cc1)C(=O)O[C@H](CNC(=O)[C@H](CC=C)CC(=O)N(CCO)Cc1ccccc1)c1ccccc1`, the inhibition is 21.7% (active).

In the case of `COc1ccc(-c2cc(C3CCN(c4ncccc4[N+](=O)[O-])CC3)[nH]n2)cc1`, the inhibition was 13.2% (active). For the compound `CC(C)C(=O)Nc1cccc(NC(=S)NC(=O)C(c2ccccc2)c2ccccc2)c1`, the inhibition was 17.6% (active). Turning to `CCOc1ccc(N2C(=O)CC(N(CCc3ccc(OC)c(OC)c3)C(=S)Nc3ccccc3)C2=O)cc1` (stereo not given), the inhibition was 2.05%. Under `O=C(CSc1nnc(Nc2ccccc2)s1)Nc1cccnc1Cl` stands 4.72%. Under `CCOc1ccc(-n2c(SCC(=O)Nc3cc(C)c(NC(=O)c4ccccc4)cc3OC)nnc2-c2cccs2)cc1` stands 14.6% (active); under `COC(=O)N(C)C[C@@H]1OCc2cnnn2CCCC(=O)N([C@@H](C)CO)C[C@@H]1C`, 0.27%. With `CN(C)c1ccc(NC(=O)NC2CCCCN(Cc3ccc(Cl)cc3)C2=O)cc1` (stereo not given), the inhibition is 3.4%.

In the case of `N/C(Cc1ccc([N+](=O)[O-])cc1)=N\OC(=O)COc1ccc2ccccc2c1`, the inhibition was 6.36%. Under `C=CCOc1ccccc1/C=N/NC(=O)Cc1ccccc1` stands 2.48%; under `CC(C)(C)OC(=O)CNC(=O)c1[nH]cnc1C(=O)N[C@@H](Cc1ccccc1)C(=O)OCc1ccccc1`, 20.1% (active); under `CCOC(=O)c1c(Cc2ccc(Cl)cc2)c[nH]c1C`, 9.85% (active). The figure for `COc1cccc(CNc2nc(C(F)(F)F)nc3ccccc23)c1` is 7.14%. Under `O=C(CC1SC(=Nc2ccccc2)N(Cc2ccccn2)C1=O)Nc1cccc(Cl)c1` (stereo not given) stands 18.4% (active).

`CCc1cccc(NC(=O)COC(=O)C2CCN(c3ccc(C(F)(F)F)cn3)CC2)c1`: the inhibition was 16.5% (active). Under `Cc1ccc(-c2nnc(SCC(=O)Nc3ccc(Oc4ccccc4)cc3)n2Cc2ccco2)cc1` stands 18.5% (active). Take `COc1cc(C2CC(=O)N3CN(Cc4ccccc4)CSC3=C2C#N)ccc1OCc1ccccc1` (stereo not given): the inhibition was 15.8% (active). As to `Cn1nc(C(F)(F)F)c2cc(NC(=O)OCC(C)(C)C)sc21`, the inhibition was 10.8% (active). For `O=C(OCc1ccc(-c2ccccc2)cc1)c1cccc(O)c1`, the inhibition is 15.7% (active). The figure for `Cc1ccccc1C(=O)Nc1ccccc1Sc1ccccc1` is 8.42%; for `O=C1[C@H]2[C@@H](c3ccc(C(F)(F)F)cc3)N[C@]3(CCCN(Cc4ccc(Br)cc4)C3=O)[C@H]2C(=O)N1Cc1ccccc1` it is 19.6% (active). Under `COc1ccc(C(CNC(=O)c2cc(S(=O)(=O)Nc3cccc(C)c3)ccc2C)N2CCCC2)cc1` (stereo not given) stands 2.1%.

(Values after PubChem BioAssay AID743257 (The Scripps Research Institute Molecular Screening Center, 2014).)
